Data from ChEMBL document CHEMBL3352420, “Discovery of 2-pyridylureas as glucokinase activators” (J Med Chem, 2014).
≈ marks a conversion by molar mass, not a printed value.

Assays:
Hexokinase-4 [1] = target: T1, Hexokinase-4 (Homo sapiens, UniProt P35557); test: Activation of purified human glucokinase isoform 3 (13 to 466 aa) using 5 mM glucose by spectrophotometry in presence of NAD+ and glucose 6-phosphate dehydrogenase
T1 sequence (P35557 whole entry): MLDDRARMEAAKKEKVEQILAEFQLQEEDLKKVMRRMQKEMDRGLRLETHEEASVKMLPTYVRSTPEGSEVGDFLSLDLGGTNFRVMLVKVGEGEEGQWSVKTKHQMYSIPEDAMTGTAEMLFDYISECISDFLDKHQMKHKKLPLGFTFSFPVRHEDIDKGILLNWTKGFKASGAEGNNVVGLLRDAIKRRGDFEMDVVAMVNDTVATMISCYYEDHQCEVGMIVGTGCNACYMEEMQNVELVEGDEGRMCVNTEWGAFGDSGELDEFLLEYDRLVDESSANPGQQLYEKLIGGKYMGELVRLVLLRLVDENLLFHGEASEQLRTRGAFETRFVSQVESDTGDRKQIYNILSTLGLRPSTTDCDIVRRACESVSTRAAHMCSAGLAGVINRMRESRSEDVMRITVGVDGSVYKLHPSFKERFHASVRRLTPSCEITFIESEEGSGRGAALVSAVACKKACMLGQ

Hexokinase-4 [2] = target: T1, Hexokinase-4; test: Activation of purified human glucokinase isoform 3 (13 to 466 aa) using 5 mM glucose by spectrophotometry in presence of NAD+ and glucose 6-phosphate dehydrogenase in presence of 4% HSA; conditions: read-out: EC50
[3] = Extraction ratio in human liver microsomes at 1 uM up to 20 mins by LC-MS/MS analysis; format: ADME; conditions: read-out: ERH
[4] = Extraction ratio in mouse liver microsomes at 1 uM up to 20 mins by LC-MS/MS analysis; format: ADME; conditions: read-out: ERH
Mus musculus [5] = test: Antidiabetic activity in C57BL/6 mouse assessed as reduction in glucose AUC level at 10 mg/kg, po by oral glucose tolerance test relative to control; format: functional; design: scale not given: the % may be the effect or the level left
Summary of the method: (§1)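 Dose–response oral glucose tolerance test in C57BL/6 mice at 3, 10 and 30 mg/kg po. Glucose AUC reduction is reported with p < 0.05 significance. Glucose min is the lowest glucose at the 2 h time point for any animal, n = 8.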

[6] = Solubility of the compound at pH 6.5; format: physicochemical; conditions: buffer
[7] = Half life in fed CD-1 mouse at 1 mg/kg, iv as single dose; format: ADME, organism-based; design: dose 1 mg/kg, route intravenous; conditions: in vivo
Summary of the method: (§2)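 Male CD-1 mice, fed, given a single 1 mg/kg iv dose as a solution in 40% PEG400/20% EtOH/40% saline (v/v). Parameters are calculated from arithmetic mean plasma concentrations, n = 3 per time point.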

[8] = Solubility of the compound at pH 7.4; format: physicochemical; conditions: buffer
[9] = Permeability across pig LLC-PK cells; format: ADME, cell-based, Sus scrofa
Mus musculus [10] = test: Antidiabetic activity in C57BL/6 mouse assessed as reduction in glucose AUC level at 3 mg/kg, po by oral glucose tolerance test relative to control; format: functional; design: scale not given: the % may be the effect or the level left; summary of the method: as §1
[11] = Oral bioavailability in fed CD-1 mouse at 10 mg/kg as single dose; format: ADME, organism-based; conditions: in vivo
Summary of the method: (§3)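 Male CD-1 mice, fed, given a single 10 mg/kg oral dose as a suspension in aqueous 1% CMC/0.05% Tween 80 (w/v). Parameters are calculated from arithmetic mean plasma concentrations, n = 3 per time point.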

[12] = Plasma concentration in C57BL/6 mouse at 3 mg/kg, po measured at 2.5 hrs; format: ADME, organism-based; design: dose 3 mg/kg, route oral
Summary of the method: (§4)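 C57BL/6 mice in the OGTT study, dosed orally at 3, 10 or 30 mg/kg. Plasma concentrations are means at 2.5 h postdose, n = 8 per dose group.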

[13] = Plasma protein binding in human; format: ADME, cell-free; conditions: read-out: PPB (converted)
[14] = Plasma concentration in C57BL/6 mouse at 10 mg/kg, po measured at 2.5 hrs; format: ADME, organism-based; design: dose 10 mg/kg, route oral; summary of the method: as §4
Mus musculus [15] = test: Antidiabetic activity in C57BL/6 mouse assessed as reduction in glucose AUC level at 30 mg/kg, po by oral glucose tolerance test relative to control; format: functional; design: scale not given: the % may be the effect or the level left; summary of the method: as §1
[16] = Plasma protein binding in mouse; format: ADME; conditions: read-out: PPB (converted)
[17] = Fraction unbound in human plasma; format: ADME, cell-free
[18] = AUC (infinity) in fed CD-1 mouse at 1 mg/kg, iv as single dose; format: ADME, organism-based; design: time infinity, dose 1 mg/kg, route intravenous; conditions: plasma; summary of the method: as §2
[19] = Cmax in fed CD-1 mouse at 10 mg/kg, po as single dose; format: ADME, organism-based; design: dose 10 mg/kg, route oral; conditions: in vivo; summary of the method: as §3
[20] = Plasma concentration in C57BL/6 mouse at 30 mg/kg, po measured at 2.5 hrs; format: ADME, organism-based; design: dose 30 mg/kg, route oral; summary of the method: as §4
[21] = Volume of distribution at steady state in fed CD-1 mouse at 1 mg/kg, iv as single dose; format: ADME, organism-based; design: dose 1 mg/kg, route intravenous; conditions: in vivo, read-out: Vdss; summary of the method: as §2
[22] = Extraction ratio in fed CD-1 mouse at 1 mg/kg, iv as single dose; format: ADME, organism-based; design: dose 1 mg/kg, route intravenous; conditions: in vivo, read-out: ERH
Summary of the method: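 Male CD-1 mice, fed, given a single 1 mg/kg iv dose in 40% PEG400/20% EtOH/40% saline (v/v). Extraction ratio is calculated from clearance using a mouse hepatic blood flow of 90 mL min−1 kg−1. Plasma concentrations are arithmetic means, n = 3 per time point.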

[23] = AUC (infinity) in fed CD-1 mouse at 10 mg/kg, po as single dose; format: ADME, organism-based; design: time infinity, dose 10 mg/kg, route oral; conditions: plasma; summary of the method: as §3
Mus musculus [24] = test: Antidiabetic activity in ob/ob mouse assessed as reduction in glucose excursion at 30 mg/kg, po bid for 14 days by oral glucose tolerance test; format: functional; design: scale not given: the % may be the effect or the level left
Summary of the method: (§5)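 ob/ob mice dosed orally b.i.d. at 3, 30 and 100 mg/kg for 14 days. On day 14 an OGTT is run, with fasting blood glucose read at −0.5 h and glucose excursion as AUC reduction. Significance is taken at p < 0.05.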

[25] = Solubility of the compound at pH 1.2; format: physicochemical; conditions: buffer
[26] = AUClast in fed CD-1 mouse at 10 mg/kg, po as single dose; format: ADME, organism-based; design: time 0 - last, dose 10 mg/kg, route oral; conditions: plasma; summary of the method: as §3
[27] = AUClast in fed CD-1 mouse at 1 mg/kg, iv as single dose; format: ADME, organism-based; design: time 0 - last, dose 1 mg/kg, route intravenous; conditions: plasma; summary of the method: as §2
Mus musculus [28] = test: Antidiabetic activity in ob/ob mouse assessed as reduction in glucose excursion at 3 mg/kg, po bid for 14 days by oral glucose tolerance test; format: functional; design: scale not given: the % may be the effect or the level left; summary of the method: as §5
Mus musculus [29] = test: Antidiabetic activity in C57BL/6 mouse assessed as minimum glucose level at 30 mg/kg, po measured at 2 hrs by oral glucose tolerance test relative to control; format: functional; summary of the method: as §1
Mus musculus [30] = test: Antidiabetic activity in ob/ob mouse assessed as reduction in glucose excursion at 100 mg/kg, po bid for 14 days by oral glucose tolerance test; format: functional; design: scale not given: the % may be the effect or the level left; summary of the method: as §5
Mus musculus [31] = test: Antidiabetic activity in ob/ob mouse assessed as reduction in fasting blood glucose at 3 mg/kg, po bid for 14 days by oral glucose tolerance test (reference value: 187.9 mg/dL); format: functional; conditions: dose 100 mg/kg, in the assay text read “at 100 mg/kg” for “at 3 mg/kg”; summary of the method: as §5
[32] = Clearance in fed CD-1 mouse at 1 mg/kg, iv as single dose; format: ADME, organism-based; design: dose 1 mg/kg, route intravenous; conditions: in vivo; summary of the method: as §2
[33] = Tmax in fed CD-1 mouse at 10 mg/kg, po as single dose; format: ADME, organism-based; design: dose 10 mg/kg, route oral; conditions: in vivo; summary of the method: as §3

CCc1ncccc1Oc1cc(Sc2ccccn2)cnc1NC(=O)NCc1ccc(O)cc1
EC50 (Hexokinase-4 [1]): 172 nM | EC50 (Hexokinase-4 [2]): 1530 nM

CNC(=O)Nc1ncc(Sc2ccccn2)cc1Oc1cccnc1C
EC50 (Hexokinase-4 [1]): 262 nM | hepatic extraction ratio at 20 min, 1 µM [3]: 0.37 | EC50 (Hexokinase-4 [2]): 1850 nM | hepatic extraction ratio at 20 min, 1 µM [4]: 0.68

CCn1nccc1Oc1cc(Sc2ccccn2)cnc1NC(=O)NC
EC50 (Hexokinase-4 [1]): 319 nM | hepatic extraction ratio at 20 min, 1 µM [3]: 0.45 | EC50 (Hexokinase-4 [2]): 472 nM | hepatic extraction ratio at 20 min, 1 µM [4]: 0.83

CNC(=O)Nc1ncc(Sc2ccccn2)cc1Oc1c(C)n[nH]c1C
EC50 (Hexokinase-4 [1]): 2240 nM | EC50 (Hexokinase-4 [2]): 345 nM

CNC(=O)Nc1ncc(SCc2ccccn2)cc1Oc1cccnc1C
EC50 (Hexokinase-4 [1]): 3090 nM | EC50 (Hexokinase-4 [2]): 9300 nM

CNC(=O)Nc1ncc(SCc2ccccc2)cc1Oc1cccnc1C
EC50 (Hexokinase-4 [1]): 172 nM | hepatic extraction ratio at 20 min, 1 µM [3]: 0.93 | EC50 (Hexokinase-4 [2]): 1170 nM | hepatic extraction ratio at 20 min, 1 µM [4]: 0.93

CNC(=O)Nc1ncc(SCCCO)cc1Oc1cccnc1C
EC50 (Hexokinase-4 [1]): 550 nM | hepatic extraction ratio at 20 min, 1 µM [3]: 0.15 | EC50 (Hexokinase-4 [2]): 714 nM | hepatic extraction ratio at 20 min, 1 µM [4]: 0.19

CNC(=O)Nc1ncc(SCCCOC)cc1Oc1cccnc1C
EC50 (Hexokinase-4 [1]): 182 nM | Activity (Mus musculus [5]): 28.6% | solubility [6]: 45 µg/mL (≈ 124 µM) | half-life [7]: 2.67 h | solubility [8]: 282 µg/mL (≈ 778 µM) | permeability [9]: permeable | Activity (Mus musculus [10]): 8% | hepatic extraction ratio at 20 min, 1 µM [3]: 0.32 | bioavailability [11]: 67.8% | EC50 (Hexokinase-4 [2]): 311 nM | concentration at 2.5 h [12]: 46 ng/mL | fraction unbound [13]: 0.38 | concentration at 2.5 h [14]: 178 ng/mL | Activity (Mus musculus [15]): 30.8% | fraction unbound [16]: 0.26 | fraction unbound [17]: 0.4 | AUC(0-inf) [18]: 773 ng·h/mL | Cmax [19]: 2320 ng/mL | concentration at 2.5 h [20]: 633 ng/mL | Vd [21]: 1.98 L/kg | hepatic extraction ratio [22]: 0.239 | AUC(0-inf) [23]: 5240 ng·h/mL | Activity (Mus musculus [24]): 33.3% | solubility [25]: > 1000 µg/mL | AUC(0-t) [26]: 5030 ng·h/mL | AUC(0-t) [27]: 762 ng·h/mL | Activity (Mus musculus [28]): 18.4% | Activity (Mus musculus [29]): 73 mg/dL | Activity (Mus musculus [30]): 30.8% | Activity (Mus musculus [31]): 125.9 mg/dL | clearance [32]: 21.5 mL/min/kg | hepatic extraction ratio at 20 min, 1 µM [4]: 0.34 | Tmax [33]: 0.5 h

CNC(=O)Nc1ncc(SCC2CCOCC2)cc1Oc1cccnc1C
EC50 (Hexokinase-4 [1]): 317 nM | hepatic extraction ratio at 20 min, 1 µM [3]: 0.48 | EC50 (Hexokinase-4 [2]): 436 nM | hepatic extraction ratio at 20 min, 1 µM [4]: 0.43

CNC(=O)Nc1ncc(SC2CCOCC2)cc1Oc1cccnc1C
EC50 (Hexokinase-4 [1]): 336 nM | hepatic extraction ratio at 20 min, 1 µM [3]: 0.47 | EC50 (Hexokinase-4 [2]): 233 nM | hepatic extraction ratio at 20 min, 1 µM [4]: 0.3

CNC(=O)Nc1ncc(SC2CCN(C(=O)OC(C)(C)C)CC2)cc1Oc1cccnc1C
EC50 (Hexokinase-4 [1]): 132 nM | hepatic extraction ratio at 20 min, 1 µM [3]: 0.95 | EC50 (Hexokinase-4 [2]): 550 nM | hepatic extraction ratio at 20 min, 1 µM [4]: 0.9

CNC(=O)Nc1ncc(SC2CCN(C(C)=O)CC2)cc1Oc1cccnc1C
EC50 (Hexokinase-4 [1]): 111 nM | hepatic extraction ratio at 20 min, 1 µM [3]: 0.44 | EC50 (Hexokinase-4 [2]): 196 nM | hepatic extraction ratio at 20 min, 1 µM [4]: 0.33

CNC(=O)Nc1ncc(SC2CCN(S(C)(=O)=O)CC2)cc1Oc1cccnc1C
EC50 (Hexokinase-4 [1]): 195 nM | hepatic extraction ratio at 20 min, 1 µM [3]: 0.5 | EC50 (Hexokinase-4 [2]): 248 nM | hepatic extraction ratio at 20 min, 1 µM [4]: 0.32
